The term EC50 denotes the midpoint of the concentration-response curve. A high value points to weaker potency.

This note sets out measurements from ChEMBL document CHEMBL1140443, “Inhibitors of apoptosis in lymphocytes: synthesis and biological evaluation of compounds related to pifithrin-alpha” (J Med Chem, 2005).

The species named for assay [1] is Mus musculus. Put plainly: Average percent survival of C57Bl/6 mice thymocytes from Dexamethasone (5 uM) induced apoptosis at 10 uM.
Assay [2] in a line: Concentration for 95% confidence interval (CI) in dexamethasone-induced mice thymocytes; range 3.45-4.69 uM. It counts as functional, Mus musculus. The essentials: (§1)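 Thymocytes from young C57Bl/6 mice, cultured at 37 °C in 5% CO2 in RPMI 1640 with 10% FBS and penicillin/streptomycin, plated at 10⁷ cells/mL. Cells were preincubated 30 min with graded compound concentrations (DMSO stock), then given 5 μM dexamethasone for 6 h. Cells were stained 30 min with 40 nM DiOC6 and 5 μg/mL PI and read by flow cytometry; DiOC6-high/PI-low cells were scored viable. EC50 was taken from a nonlinear one-site fit, with its 95% confidence interval.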

Assay [3] is filed under the species Mus musculus. Put plainly: Concentration required to inhibit dexamethasone-induced death of mice thymocytes. It counts as functional, organism-based. The essentials:
as §1

Assay [4] in a line: Concentration for 95% confidence interval (CI) in dexamethasone-induced mice thymocytes; range 1.76-2.98 uM. The format is functional, Mus musculus. A digest of the protocol: as §1
Assay [5] can be described thus: Concentration for 95% confidence interval (CI) in dexamethasone-induced mice thymocytes; range 0.11-1.08 uM. The format is functional, Mus musculus. The essentials:
as §1

A short description of assay [6]: Concentration for 95% confidence interval (CI) in dexamethasone-induced mice thymocytes; range 4.08-8.01 uM. It counts as functional, Mus musculus. A digest of the protocol:
as §1

Assay [7] is described as follows: Concentration for 95% confidence interval (CI) in dexamethasone-induced mice thymocytes; range 1.51-2.24 uM. The format is functional, Mus musculus. The essentials:
as §1

Assay [8] can be described thus: Concentration for 95% confidence interval (CI) in dexamethasone-induced mice thymocytes; range 0.94-1.82 uM. The format is functional, Mus musculus. The essentials: as §1

For the compound `c1ccc2cc(-c3ccc(-c4cn5c(n4)sc4ccccc45)cc3)ccc2c1`, the Survival in assay [1] is listed as 75%. In assay [2], this compound came in with a CI of 4.69 µM. The EC50 in assay [3] is 4020 nM.
Take `N=c1sc2c(n1CC(=O)c1ccc(-c3ccccc3)cc1)CCCC2`: the Survival in assay [1] is 65%. For the same compound, in assay [4], the CI came out at 2.98 µM. The EC50 in assay [3] turned out to be 2290 nM.
With `c1ccc2c(c1)sc1nc(-c3ccc(N4CCCC4)cc3)cn12`, the Survival in assay [1] is reported as 78%. Moreover, the CI in assay [5] came to 1.08 µM. Besides, in assay [3], the EC50 amounted to 350 nM.
`N=c1sc2c(n1CC(=O)c1ccccc1Cl)CCCC2` had a Survival in assay [1] of 65%. The compound also gave a CI in assay [6] of 8.01 µM. The EC50 in assay [3] turned out to be 5720 nM.
For the compound `CCN(CC)c1ccc(C(=O)Cn2c3c(sc2=N)CCCC3)cc1`, the Survival in assay [1] is reported as 70%. Further, the CI in assay [7] turned out to be 2.24 µM. In assay [3], this compound yielded an EC50 of 1840 nM.
In turn, `N=c1sc2c(n1CC(=O)c1ccc(N3CCCC3)cc1)CCCC2` displayed a Survival in assay [1] of 77%. The compound further had a CI in assay [8] of 1.82 µM. This compound came in with a concentration for a half-maximal effect (EC50) in assay [3] of 1310 nM.
